Results as given in ChEMBL document CHEMBL4715780, “Biological evaluation of tetracationic compounds based on two 1,4-diazabicyclo[2.2.2]octane moieties connected by different linkers” (Bioorg Med Chem, 2016).

What was measured:
[1] = tested on: Pseudomonas aeruginosa; assay: Antibacterial activity against Pseudomonas aeruginosa ATCC 9027 assessed as bacterial growth inhibition by CLSI protocol based serial microdilution method; assay type: functional
[2] = tested on: Staphylococcus aureus; assay: Antibacterial activity against methicillin-resistant Staphylococcus aureus CEMTC 707 assessed as bacterial growth inhibition by CLSI protocol based serial microdilution method; assay type: functional
[3] = tested on: Pseudomonas aeruginosa; assay: Antibacterial activity against Pseudomonas aeruginosa ATCC 9027 assessed as concentration required to inhibit visible growth by CLSI protocol based serial microdilution method; assay type: functional
[4] = tested on: Staphylococcus aureus; assay: Antibacterial activity against methicillin-resistant Staphylococcus aureus CEMTC 1733 assessed as concentration required to inhibit visible growth by CLSI protocol based serial microdilution method; assay type: functional
[5] = tested on: Salmonella typhimurium; assay: Antibacterial activity against Salmonella enterica ATCC 14028 assessed as concentration required to inhibit visible growth by CLSI protocol based serial microdilution method; assay type: functional
[6] = tested on: Escherichia coli; assay: Antibacterial activity against Escherichia coli ATCC 25922 assessed as bacterial growth inhibition by CLSI protocol based serial microdilution method; assay type: functional
[7] = tested on: Staphylococcus aureus; assay: Antibacterial activity against methicillin-resistant Staphylococcus aureus CEMTC 1695 assessed as bacterial growth inhibition by CLSI protocol based serial microdilution method; assay type: functional
[8] = tested on: Salmonella typhimurium; assay: Antibacterial activity against Salmonella enterica ATCC 14028 assessed as bacterial growth inhibition by CLSI protocol based serial microdilution method; assay type: functional
[9] = tested on: Staphylococcus aureus; assay: Antibacterial activity against […] Staphylococcus aureus ATCC 25923 assessed as concentration required to inhibit visible growth by CLSI protocol based serial microdilution method; assay type: functional
[10] = tested on: Staphylococcus aureus; assay: Antibacterial activity against methicillin-resistant Staphylococcus aureus CEMTC 1732 assessed as bacterial growth inhibition by CLSI protocol based serial microdilution method; assay type: functional
[11] = tested on: Proteus vulgaris; assay: Antibacterial activity against Proteus vulgaris ATCC 6380 assessed as bacterial growth inhibition by CLSI protocol based serial microdilution method; assay type: functional
[12] = tested on: Staphylococcus aureus; assay: Antibacterial activity against methicillin-resistant Staphylococcus aureus CEMTC 1850 assessed as concentration required to inhibit visible growth by CLSI protocol based serial microdilution method; assay type: functional
[13] = tested on: Staphylococcus aureus; assay: Antibacterial activity against […] Staphylococcus aureus ATCC 25923 assessed as bacterial growth inhibition by CLSI protocol based serial microdilution method; assay type: functional
[14] = tested on: Enterococcus faecalis; assay: Antibacterial activity against Enterococcus faecalis ATCC 51299 assessed as concentration required to inhibit visible growth by CLSI protocol based serial microdilution method; assay type: functional
[15] = tested on: Citrobacter freundii; assay: Antibacterial activity against Citrobacter freundii ATCC 8090 assessed as bacterial growth inhibition by CLSI protocol based serial microdilution method; assay type: functional
[16] = tested on: Escherichia coli; assay: Antibacterial activity against Escherichia coli ATCC 25922 assessed as concentration required to inhibit visible growth by CLSI protocol based serial microdilution method; assay type: functional
[17] = tested on: Staphylococcus aureus; assay: Antibacterial activity against methicillin-resistant Staphylococcus aureus CEMTC 1695 assessed as concentration required to inhibit visible growth by CLSI protocol based serial microdilution method; assay type: functional
[18] = tested on: Citrobacter freundii; assay: Antibacterial activity against Citrobacter freundii ATCC 8090 assessed as concentration required to inhibit visible growth by CLSI protocol based serial microdilution method; assay type: functional
[19] = tested on: Staphylococcus aureus; assay: Antibacterial activity against methicillin-resistant Staphylococcus aureus CEMTC 1733 assessed as bacterial growth inhibition by CLSI protocol based serial microdilution method; assay type: functional
[20] = tested on: Staphylococcus aureus; assay: Antibacterial activity against methicillin-resistant Staphylococcus aureus CEMTC 675 assessed as bacterial growth inhibition by CLSI protocol based serial microdilution method; assay type: functional
[21] = tested on: Staphylococcus aureus; assay: Antibacterial activity against methicillin-resistant Staphylococcus aureus CEMTC 675 assessed as concentration required to inhibit visible growth by CLSI protocol based serial microdilution method; assay type: functional
[22] = tested on: Enterococcus faecalis; assay: Antibacterial activity against Enterococcus faecalis ATCC 51299 assessed as bacterial growth inhibition by CLSI protocol based serial microdilution method; assay type: functional
[23] = tested on: Proteus vulgaris; assay: Antibacterial activity against Proteus vulgaris ATCC 6380 assessed as concentration required to inhibit visible growth by CLSI protocol based serial microdilution method; assay type: functional
[24] = tested on: Staphylococcus aureus; assay: Antibacterial activity against methicillin-resistant Staphylococcus aureus CEMTC 1850 assessed as bacterial growth inhibition by CLSI protocol based serial microdilution method; assay type: functional
[25] = tested on: Staphylococcus aureus; assay: Antibacterial activity against methicillin-resistant Staphylococcus aureus CEMTC 707 assessed as concentration required to inhibit visible growth by CLSI protocol based serial microdilution method; assay type: functional
[26] = tested on: Staphylococcus aureus; assay: Antibacterial activity against methicillin-resistant Staphylococcus aureus CEMTC 1732 assessed as concentration required to inhibit visible growth by CLSI protocol based serial microdilution method; assay type: functional
[27] = Selectivity index, ratio of CC50 for HEK293T cells assessed as reduction in cell viability measured after 24 hrs by MTT assay to MIC for Escherichia coli ATCC 25922 assessed as bacterial growth inhibition by CLSI protocol based serial microdilution method; assay type: toxicity; conditions: human, read-out: Selectivity Index
[28] = Cytotoxicity against MDCK cells assessed as cell death incubated for 48 hrs by MTT assay; assay type: cell-based, Canis lupus familiaris; conditions: dog
[29] = tested on: Candida albicans; assay: Antifungal activity against Candida albicans CEMTC 34 assessed as fungal growth inhibition by CLSI protocol based serial microdilution method; assay type: functional
How it was run: (§1)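 Candida albicans grown in Sabouraud dextrose broth with two-fold serial compound dilutions from water stocks; final inoculum about 5 × 10⁵ CFU/mL. Incubated at 37 °C with orbital shaking (580 rpm). MIC is the lowest concentration preventing growth, by absorbance at 595 nm. MFC is the lowest concentration with no visible growth. Duplicates in two separate experiments.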

[30] = Selectivity index, ratio of CC50 for HEK293T cells assessed as reduction in cell viability measured after 24 hrs by MTT assay to MIC for Citrobacter freundii ATCC 8090 assessed as bacterial growth inhibition by CLSI protocol based serial microdilution method; assay type: toxicity; conditions: human, read-out: Selectivity Index
[31] = Selectivity index, ratio of CC50 for HEK293T cells assessed as reduction in cell viability measured after 24 hrs by MTT assay to MIC for Enterococcus faecalis ATCC 51299 assessed as bacterial growth inhibition by CLSI protocol based serial microdilution method; assay type: toxicity; conditions: human, read-out: Selectivity Index
[32] = tested on: Candida albicans; assay: Antifungal activity against Candida albicans CEMTC 34 assessed as concentration required to inhibit visible growth by CLSI protocol based serial microdilution method; assay type: functional; how it was run: as §1
[33] = Selectivity index, ratio of CC50 for MDCK cells to EC50 for Influenza A virus (A/Puerto Rico/8/34 (H1N1)) infected in MDCK cells; assay type: toxicity, cell-based; conditions: dog, read-out: Ratio CC50/EC50
How it was run: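 Ratio of CC₅₀ to EC₅₀, both in MDCK cells, with cytotoxicity run in parallel with the antiviral assay. EC₅₀ is the concentration halving virus production (0.3 log₁₀ EID₅₀ titre drop). It was obtained after 1 h compound pre-incubation, infection, 48 h at 37 °C, and hemagglutination read-out with 1% chicken erythrocytes.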

[34] = tested on: Influenza A virus; assay: Antiviral activity against Influenza A virus (A/Puerto Rico/8/34 (H1N1) infected in MDCK cells assessed as decrease in viral titer preincubated for 1 hr followed by viral infection and cultivated for 48 hrs followed by supernatant transferred to chicken erythrocyte for 1 hr followed by measuring ability to cause positive hemagglutination; assay type: functional, organism-based; conditions: A/Puerto Rico/8/1934(H1N1)
How it was run: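 MDCK monolayers in MEM were pre-incubated with compound for 1 h at 37 °C, then infected with 10-fold virus dilutions (10⁻¹–10⁻⁶) and held 48 h at 37 °C, 5% CO₂. Supernatant was mixed with an equal volume of 1% chicken erythrocytes, 60 min at room temperature. Titre was taken from the highest dilution giving full agglutination (log₁₀ EID₅₀). Triplicate per concentration.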

[35] = Selectivity index, ratio of CC50 for HEK293T cells assessed as reduction in cell viability measured after 24 hrs by MTT assay to MIC for Salmonella enterica ATCC 14028 assessed as bacterial growth inhibition by CLSI protocol based serial microdilution method; assay type: toxicity; conditions: human, read-out: Selectivity Index
[36] = Selectivity index, ratio of CC50 for HEK293T cells assessed as reduction in cell viability measured after 24 hrs by MTT assay to MIC for Candida albicans CEMTC 34 assessed as bacterial growth inhibition by CLSI protocol based serial microdilution method; assay type: toxicity; conditions: human, read-out: Selectivity Index
How it was run: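 SI = CC₅₀ (HEK293T) / MIC. HEK293T cells were seeded at 20,000/well overnight, then exposed to 10–250 µg/mL in IMDM with 10% FBS for 24 h. MTT was added for 4 h, solubilised with SDS-HCl, and read at 570 nm; duplicates, ≥2 independent runs. MIC came from two-fold dilutions in Sabouraud dextrose broth at ~5 × 10⁵ CFU/mL, 37 °C with shaking, read at 595 nm, in duplicate.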

[37] = Cytotoxicity against human MCF7 cells assessed as reduction in cell viability measured after 24 hrs by MTT assay; assay type: cell-based
How it was run: (§2)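 HEK293T or MCF-7 cells in IMDM with 10% FBS, seeded at 20,000 per well and grown overnight. Compounds at […] in fresh medium for 24 h at 37 °C, 5% CO₂. MTT then added for 4 h, precipitate dissolved overnight in SDS-HCl, absorbance read at 570 nm. Viability expressed relative to untreated cells, giving CC₅₀. Duplicate wells, at least two independent repeats.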

[38] = Selectivity index, ratio of CC50 for HEK293T cells assessed as reduction in cell viability measured after 24 hrs by MTT assay to MIC for Pseudomonas aeruginosa ATCC 9027 assessed as bacterial growth inhibition by CLSI protocol based serial microdilution method; assay type: toxicity; conditions: human, read-out: Selectivity Index
[39] = Selectivity index, ratio of CC50 for HEK293T cells assessed as reduction in cell viability measured after 24 hrs by MTT assay to MIC for Proteus vulgaris ATCC 6380 assessed as bacterial growth inhibition by CLSI protocol based serial microdilution method; assay type: toxicity; conditions: human, read-out: Selectivity Index
[40] = Selectivity index, ratio of CC50 for HEK293T cells assessed as reduction in cell viability measured after 24 hrs by MTT assay to MIC for Staphylococcus aureus ATCC 25923 assessed as bacterial growth inhibition by CLSI protocol based serial microdilution method; assay type: toxicity; conditions: human, read-out: Selectivity Index
[41] = Cytotoxicity against HEK293T cells assessed as reduction in cell viability measured after 24 hrs by MTT assay; assay type: cell-based, HEK-293T; conditions: human; how it was run: as §2
[42] = Salmonella enterica subsp. enterica serovar Typhimurium

Compound | MIC [1] [µg/mL] | MBC [3] [µg/mL] | MIC [6] [µg/mL] | MBC [9] [µg/mL] | MIC [11] [µg/mL] | MIC [13] [µg/mL] | MBC [14] [µg/mL] | MIC [15] [µg/mL] | MBC [16] [µg/mL] | MBC [18] [µg/mL] | MIC [22] [µg/mL] | MBC [23] [µg/mL] | selectivity ratio at 24 h [27] | CC50 at 48 h [28] [µg/mL] | MIC [29] [µg/mL] | selectivity ratio at 24 h [30] | selectivity ratio at 24 h [31] | MFC [32] [µg/mL] | selectivity ratio [33] | MBC [5] [µg/mL] | other results
GENTAMICIN | > 400 | > 400 | 50 | 100 | 0.8 | 50 | 100 | 0.4 | 100 | 0.8 | 50 | 1.6 | – | – | – | – | – | – | – | – | MIC [2]: 1 µg/mL; MBC [4]: 1 µg/mL; MBC [5, 42]: 1.6 µg/mL; MIC [7]: > 100 µg/mL; MIC [8, 42]: 0.8 µg/mL; MIC [10]: > 100 µg/mL; MBC [12]: > 100 µg/mL; MBC [17]: > 100 µg/mL; MIC [19]: 1 µg/mL; MIC [20]: > 100 µg/mL; MBC [21]: > 100 µg/mL; MIC [24]: 10 µg/mL; MBC [25]: 1 µg/mL; MBC [26]: > 100 µg/mL
CCCCCCCCCCCC[N+]12CC[N+](CC#CC[N+]34CC[N+](CCCCCCCCCCCC)(CC3)CC4)(CC1)CC2 | 3.1 | 12.5 | 63 | 3.1 | 100 | 1.6 | 3.1 | 6.3 | 12.5 | 12 | 1.6 | > 100 | 4 | 4 | 12.5 | 4 | 14 | 12.5 | < 1 | 12.5 | EC50 [34]: > 3 µg/mL; MIC [8]: 6.3 µg/mL; selectivity ratio at 24 h [35]: 4; selectivity ratio at 24 h [36]: 2; CC50 at 24 h [37]: 23 µg/mL; selectivity ratio at 24 h [38]: 7; selectivity ratio at 24 h [39]: < 1; selectivity ratio at 24 h [40]: 14; CC50 at 24 h [41]: 22 µg/mL
CCCCCCCCCCCC[N+]12CC[N+](Cc3ccc(C[N+]45CC[N+](CCCCCCCCCCCC)(CC4)CC5)cc3)(CC1)CC2 | 6.3 | 12.5 | 1.6 | 1.2 | 12.5 | 0.6 | 1.6 | 1.6 | 3.1 | 3.1 | 1.6 | 25 | 10 | 2.9 | 12.5 | 10 | 10 | 12.5 | 3 | 3.1 | EC50 [34]: 1 µg/mL; MIC [8]: 1.6 µg/mL; selectivity ratio at 24 h [35]: 10; selectivity ratio at 24 h [36]: 1; CC50 at 24 h [37]: 16 µg/mL; selectivity ratio at 24 h [38]: 3; selectivity ratio at 24 h [39]: 1; selectivity ratio at 24 h [40]: 27; CC50 at 24 h [41]: 16 µg/mL
